Data on 16 molecules can be found in ChEMBL document CHEMBL1156886, “Exploring epidermal growth factor receptor (EGFR) inhibitor features: the role of fused dioxygenated rings on the quinazoline scaffold” (J Med Chem, 2010).

SMILES strings stand for the structures. Calls of active or inactive are those of the source. No cut-off for these calls is given here. A value given as a limit tells only on which side of the number the result lay.

What all share (assay type): functional, cell-based
One experiment relates to NIH3T3. Description: Cytotoxicity against mouse NIH/3T3 cells after 72 hrs by MTT assay. The settings on record: NIH3T3, 72 h. Put shortly: (§1)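 MTT proliferation assay after 72 h continuous compound exposure in A431 (EGFR-overexpressing) and NIH3T3 (not expressing EGFR) cells. Highest concentration tested 10 μM, limited by precipitation in culture medium. IC50 not derived when inhibition stayed below 50% at 10 μM. Values are mean ± SD of at least three independent experiments.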
(Tetrazolium assays rely on reduction of a dye to a coloured formazan, in cell work by metabolically active cells.)

Experiment [1] deals with A-431. Description: Cytotoxicity against human A431 cells after 72 hrs by MTT assay. The settings on record: A-431, 72 h. Summed up:
as §1

The test system of experiment [2] is A-431. Description: Antiproliferative activity against human A431 cells assessed as cell growth at 10 uM pretreated for 24 hrs measured after 68 hrs of drug removel by MTT assay.
Experiment [3] concerns A-431. Description: Antiproliferative activity against exogenous EGF-induced human A431 cell growth at 0.1 uM pretreated for 24 hrs measured after 72 hrs of drug removel by MTT assay.

For the molecule `Brc1cccc(Nc2ncnc3cc4c(cc23)OCCCO4)c1`, the IC50 (as a rule, the concentration at which inhibition is half-maximal) in the experiment on NIH3T3 was > 10 µM; in the experiment on A-431 [1], 8.17 µM. The result in the experiment with A-431 [2] was Active.

As to `FC(F)(F)c1cccc(Nc2ncnc3cc4c(cc23)OCCCO4)c1`, the results for the IC50 in the experiment on NIH3T3 and with A-431 [1] were > 10 µM and 4.73 µM, respectively. Besides, the outcome in the experiment on A-431 [2] was Active.

`COc1cc2ncnc(Nc3cccc(Br)c3)c2cc1OC`: the result in the experiment on A-431 [3] was inactive. Moreover, in the experiment on NIH3T3, the IC50 is > 10 µM. Also, the outcome with A-431 [2] was Active.

Regarding `Brc1cccc(Nc2ncnc3cc4c(cc23)OCCO4)c1`, the IC50 is > 10 µM with NIH3T3 and 0.75 µM with A-431 [1]. Moreover, in the experiment on A-431 [2], the result was Active.

As to `Cc1cccc(Nc2ncnc3cc4c(cc23)OCO4)c1`, the IC50 is > 10 µM in the experiment with NIH3T3 and 6.69 µM with A-431 [1]. In addition, the result with A-431 [2] was Active.

As to `Fc1ccc(Nc2ncnc3cc4c(cc23)OCCO4)cc1Cl`, in the experiment on A-431 [1], the IC50 is > 10 µM.

Turning to `FC(F)(F)c1cccc(Nc2ncnc3cc4c(cc23)OCO4)c1`, the IC50 was > 10 µM with NIH3T3 and 8.46 µM in the experiment on A-431 [1]. Besides, the result with A-431 [2] was Active.

`Fc1ccc(Nc2ncnc3cc4c(cc23)OCCCO4)cc1Cl`: the figures for the IC50 in the experiment on NIH3T3 and in the experiment on A-431 [1] were > 10 µM and 7.13 µM, respectively. For the same molecule, the result in the experiment with A-431 [2] was Active.

Turning to `Fc1cc(Br)ccc1Nc1ncnc2cc3c(cc12)OCCCO3`, the IC50 in the experiment with A-431 [1] was > 10 µM.

As for `Brc1cccc(Nc2ncnc3cc4c(cc23)OCO4)c1`, the IC50 in the experiment on NIH3T3 was > 10 µM; in the experiment with A-431 [1], 7.16 µM. In addition, in the experiment on A-431 [2], the outcome was Active.

Regarding `Cc1cccc(Nc2ncnc3cc4c(cc23)OCCO4)c1`, the figures for the IC50 in the experiment with NIH3T3 and in the experiment with A-431 [1] were 5.8 µM and 0.67 µM, respectively. For the same molecule, the result with A-431 [2] was Active.

Regarding `Fc1ccc(Nc2ncnc3cc4c(cc23)OCO4)cc1Cl`, the IC50 in the experiment with A-431 [1] is > 10 µM.

`Fc1cc(Br)ccc1Nc1ncnc2cc3c(cc12)OCO3`: the IC50 in the experiment with A-431 [1] was > 10 µM.

For the molecule `Cc1cccc(Nc2ncnc3cc4c(cc23)OCCCO4)c1`, the IC50 with NIH3T3 was > 10 µM; with A-431 [1], 6.29 µM. Further, the outcome in the experiment with A-431 [2] was Active.

Consider `FC(F)(F)c1cccc(Nc2ncnc3cc4c(cc23)OCCO4)c1`, for which the IC50 in the experiment on NIH3T3 was found to be 7.1 µM; in the experiment with A-431 [1], 0.77 µM. For the same molecule, in the experiment on A-431 [2], the outcome was Active.

As for `Fc1cc(Br)ccc1Nc1ncnc2cc3c(cc12)OCCO3`, the IC50 with NIH3T3 turned out to be 5.4 µM; with A-431 [1] it was 6.28 µM. Moreover, the result in the experiment on A-431 [2] was Active.
